HTR1E antagonist: 5-HT1E (human) receptor antagonism | P28566 | CHO 5-HT1E Ga15 NFAT-bla reporter, FRET, antagonist | inhibition, % at 6 µM | 65,000 tested, 0.99% active | AID 571;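 active = inhibition above a set limit, the mean inhibition across every tested compound plus 3 SD, cut at about 29% in these data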;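 also: signal is the 460 over 535 nm emission ratio of beta-lactamase substrate; 0% = agonist plus DMSO wells and 100% = wells without agonist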
HTR1E agonist: activates the human 5-HT1E serotonin receptor. P28566. CHO 5-HT1E Ga15 NFAT-bla reporter, FRET; 0% DMSO wells, 100% control agonist wells. activation, % at 6 µM. 65,000 tested, 0.69% active;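 active = activation above a set limit, the screen-wide mean activation plus 3 SD, cut at about 8.5% in these data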;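 also: 100% = positive control agonist at 1 µM giving full maximal response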
HTR1A agonist: agonists of human 5-HT1a serotonin receptor. P08908. activation, % at 10 µM. 65,000 tested, 0.56% active. CHO 5-HT1a Ga15 NFAT-bla reporter, FRET ratio; 0% basal, 100% maximal reference agonist;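 active = activation above the screen-wide mean activation plus 3 SD, cut at about 19% in these data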;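 also: 0% = DMSO wells and 100% = 5-CT at EC100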
Target sequence (P08908 whole entry, looked up): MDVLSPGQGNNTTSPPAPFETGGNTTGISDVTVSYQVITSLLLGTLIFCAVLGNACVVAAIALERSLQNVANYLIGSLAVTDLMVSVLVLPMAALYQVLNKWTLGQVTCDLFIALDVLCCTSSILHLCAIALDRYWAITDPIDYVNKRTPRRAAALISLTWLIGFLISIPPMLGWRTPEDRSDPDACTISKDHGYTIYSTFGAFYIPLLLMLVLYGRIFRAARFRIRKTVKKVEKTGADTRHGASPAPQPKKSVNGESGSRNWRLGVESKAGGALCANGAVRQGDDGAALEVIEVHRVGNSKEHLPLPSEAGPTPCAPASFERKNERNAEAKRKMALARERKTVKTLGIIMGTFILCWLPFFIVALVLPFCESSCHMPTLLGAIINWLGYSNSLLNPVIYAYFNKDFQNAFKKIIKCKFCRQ
S1P1 ag-PAM: S1P1 (human) agonism or agonism potentiation. 56,000 tested, 0.57% active. S1P1 CRE-bla cells, forskolin, beta-lactamase FRET, potentiator mode; S1P1 agonist co-added at EC20, 2 nM; 100% = saturating reference agonist, 0% = basal. P21453. activation, % at 9.5 µM;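 active = activation above a cutoff set at the mean activation of all tested compounds plus 3 SD, cut at about 54% in these data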;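 also: forskolin at 4 µM as EC80 and the EC20 agonist is SEW2871; 100% = SEW2871 at its EC100 plus forskolin at EC80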
5-HT1A blocker: antagonists of human 5-HT1a serotonin receptor; P08908; inhibition, % at 10 µM; 62,000 tested, 0.68% active; CHO 5-HT1a Ga15 NFAT-bla reporter, antagonist mode;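 active = inhibition above the mean of all tested compounds plus 3 SD, cut at about 43% in these data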;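 also: receptor stimulated by 5-CT agonist at 100 nM near EC80; beta-lactamase reporter measured by ratiometric fluorescence of a cleavable substrate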
S1P3 agonist: activates the human S1P3 receptor | Q99500 | S1P3 NFAT-BLA reporter cells, agonism, FRET ratio; relative to 1 µM S1P, basal subtracted | activation, % at 4.5 µM | 60,000 tested, 0.1% active | AID 373;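 active = activation above the screen-wide mean plus 3 SD, cut at about 4.5% in these data, passing the limit was not always enough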
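Measure – % activation relative to 1 µM S1P (100%), per plate · System – stable CHO line with human S1P3, Gα16, NFAT-BLA reporter · Timing – cells plated overnight, compound 4 h 37 °C, substrate 2 h RT · Technique – fluorescent BLA substrate, ex 405 nm, em 460/535 nm ratio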
Starred values were filed as active, the others as inactive; . = no result shown. The list is not random: actives were taken first. Their share in the collection is about 3%.

SMILES	HTR1E antagonist	HTR1E agonist	HTR1A agonist	S1P1 ag-PAM	5-HT1A blocker	S1P3 agonist
N=c1c2c(-c3ccccc3)c(-c3ccccc3)n(Cc3ccccc3)c2ncn1CCCn1ccnc1	-16	0	2	-18	.	-1
CCN(CC)c1ccc2c(Cl)c(Br)c(=O)oc2c1	91*	1	-19	49	95*	-1
N=c1c2c(-c3ccccc3)c(-c3ccccc3)n(Cc3ccco3)c2ncn1Cc1ccco1	-7	2	-3	-23	57*	-1
COc1ccccc1-c1cc(C(F)(F)F)nc(S(=O)(=O)CCCC(=O)Nc2cc(C)on2)n1	46*	0	-5	12	10	0
O=C(c1cccc(C(=O)N2CCN(c3ccccc3F)CC2)c1)N1CCN(c2ccccc2F)CC1	-5	0	1	.	3	0
Cc1c(NC(=O)CCc2ccc(S(=O)(=O)N3CCOCC3)cc2)c(=O)n(-c2ccccc2)n1C	0	0	-3	.	15	.
Cc1ccc(NC(=O)c2cc(-c3ccco3)on2)cc1C	-4	0	-4	72*	8	-1
COc1ccc(N2CCN(CC(O)c3c[nH]c4ccc(OC)cc34)CC2C)cc1 (stereo not given)	3	0	23*	-1	19	-1
CCCOC(=O)C1=C(C)NC2=C(C(=O)CCC2)C1c1cccc(OC)c1OC (stereo not given)	-18	1	-3	3	5	-1
O=C(NCc1ccco1)Nc1ccc(Br)cc1	13	-1	0	32	32	-1
CCOc1ccc(-c2noc(-c3cccnc3)n2)cc1OC	3	1	-3	114*	-9	-1
CCOc1ccc(NC(=O)CN(C)CC(=O)Nc2ccccc2C#N)cc1OCC	7	0	289*	-7	-10	0
COC(=O)c1ccc(OCC(O)CN(CC(C)C)CC(C)C)cc1 (stereo not given)	4	-1	-2	23	8	-1
Cc1sc2nc(C3CC3)nc(NCCNS(C)(=O)=O)c2c1C	39*	0	-2	6	0	0
CC(OC(=O)c1cc(=O)[nH]c2ccccc12)c1ccccc1 (stereo not given)	2	0	0	5	4	0
Clc1ccc(-c2nn3c(Cn4cnc5ccccc54)nnc3s2)c(Cl)c1	3	1	0	5	17	-2
CCOC(=O)c1[nH]c(C)c(C(=O)Nc2cc(Cl)ccc2C)c1C	44*	0	-3	0	32	-1
O=C(Nc1ccc(S(=O)(=O)NCc2ccco2)cc1)c1ccc2ccccc2n1	4	0	-1	96*	49*	0
CC(C)CNC(=O)C1CCN(c2ccc(S(=O)(=O)N3CCOCC3)cc2Cl)CC1	13	0	1	24	8	-1
COc1ccc(C(=O)OCCNC(=O)c2c(Cl)nc3ccccn23)cc1	35*	1	5	-40	4	0
CC1(C)CC(=O)C(C=Nc2ccc(O)cc2)=C(O)C1	10	0	-5	51	12	-2
COc1ccc2[nH]c3ccccc3c2c1	-14	0	-3	8	-1	0
COc1cccc(N2CCN(C3CC(=O)N(c4ccc(Cl)c(Cl)c4)C3=O)CC2)c1 (stereo not given)	-1	0	2	-12	-7	1
CCC(C)NC(=O)c1ccccc1NC(=O)CN1C(=O)c2ccccc2S1(=O)=O (stereo not given)	-6	0	-2	-16	3	0
CCn1c(=NC(=O)c2ccc(N3C(=O)CCC3=O)cc2)sc2c(OC)ccc(OC)c21	31*	2	1	-48	12	-1
SMILES	HTR1E antagonist	HTR1E agonist	HTR1A agonist	S1P1 ag-PAM	5-HT1A blocker	S1P3 agonist
Fc1ccc(-c2nnc3ccc(N4CCc5ccccc5C4)nn23)cc1	9	1	2	-47	-11	0
COc1ccccc1N1CCN(c2nc(C)nc3c2oc2ccccc23)CC1	58*	2	-2	-14	67*	-1
Cc1ccc2[nH]c3c(N4CCCCCC4)ncnc3c2c1	32*	0	2	97*	.	-4
CCOC(=O)C1CCN(C(c2cccnc2)c2c(NC(=O)c3ccco3)sc(C)c2C)CC1 (stereo not given)	-3	52*	3	-18	18	2
COc1cccc2cc(C(=O)NCC3CCCO3)c(=O)oc12 (stereo not given)	-1	0	1	.	-2	.
CN1CCN(c2ncnc3c2sc2nc(N4CCCC4)c4c(c23)CC(C)(C)OC4)CC1	6	1	1	.	2	.
CN1CCN(c2ccccc2NC(=O)c2ccc(Br)o2)CC1	8	13*	2	-5	16	-1
CN(C=O)CP(=O)(O)CCN1CCCC1=O	-4	1	-1	-17	-18	0
CCCC(=O)Nc1ccc(-c2nc3cc(C)ccc3o2)cc1	-6	0	0	70*	7	-1
FC(F)(F)c1cccc(N2Cc3ccccc3C2)c1	-10	11*	-1	10	6	0
COc1ccc(C2(C(=O)NCCCN3CCOCC3)CCOCC2)cc1	3	1	-2	-2	-1	0
C=CCn1c(SCc2nc(N)nc(N3CCCCC3)n2)nnc1-c1ccco1	1	0	1	3	1	0
O=C(C1CCCN1S(=O)(=O)c1ccc(Cl)c(Cl)c1)N1CCCCC1 (stereo not given)	-4	-1	-2	-7	-14	0
Clc1ccc(OCc2nn3c(C4CCCCC4)nnc3s2)cc1	4	0	-2	-14	-13	0
CN(C)S(=O)(=O)c1ccc(S(=O)(=O)N(Cc2ccco2)Cc2ccccc2Cl)cc1	32*	-1	-2	9	22	-2
O=C(O)c1ccc(Cl)c(S(=O)(=O)NCc2ccco2)c1	-2	0	-3	-5	4	-1
COc1ccc(-c2cc(C(=O)NC3CCCC3)no2)cc1OC	3	-1	-3	74*	2	-2
CC1CCc2nn(CC(=O)NC3CCCC3)cc2C1 (stereo not given)	-8	0	40*	-7	-13	0
Cc1[nH]c2ccccc2c1C(O)CN1CCN(c2cccc(C(F)(F)F)c2)CC1 (stereo not given)	11	14*	46*	24	37	-2
COc1ccc(N=c2oc3cc(O)ccc3cc2C(=O)NCC2CCCO2)cc1 (stereo not given)	-11	6	26*	-17	-7	1
O=C(COC(=O)c1cc(S(=O)(=O)N2CCOCC2)cs1)c1ccccc1	9	-1	-1	12	0	-1
COc1ccc(C2=NOC(C(=O)Nc3cc(Br)ccc3O)C2)cc1OC (stereo not given)	37*	1	2	-17	10	0
Cc1ccc(S(=O)(=O)N2CCCC2C(=O)OCc2ccco2)cc1 (stereo not given)	7	-2	-1	6	13	-1
Fc1ccccc1N1CCN(C(c2cccs2)c2nnnn2CCc2ccccc2)CC1 (stereo not given)	20	-1	-4	40	57*	-1
COc1ccccc1N1CCN(C/C(O)=C(\C#N)c2nc(-c3ccccc3)cs2)CC1	3	10*	1	24	10	0
